Assay: Toxicity liver stage against HepG2, at 10uM
Assay type: cell-based
Parameters: test concentration 10 uM, cell line HepG2-A16-CD81EGFP
Conditions: human, HepG2-A16-CD81EGFP cells; read-out: INHIBITION
Summary of the method: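 Uninfected HepG2-A16-CD81EGFP cells, 3 × 10^3 per well, 1536-well, plated on prespotted compound at 10 μM final, parasite-free screening media added to match infected plates; puromycin 10 μM positive, DMSO 0.5% negative; run in parallel with 48 h PbLuc assay at 37 °C, 5% CO2; viability by CellTiter-Glo luminescence, normalized to controls.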

| Structure (SMILES) | cytotoxicity at 10 µM |
| --- | --- |
| CCCC(=O)N(C)Cc1cccc(OC(C)C)c1 | -4.24% |
| Cc1nn(CCC(=O)NC2CCS(=O)(=O)C2)c(C)c1Br (stereo not given) | 0.549% |
| CCCOCCN1CCc2[nH]c(-c3ccc(OC)cc3)nc2C1 | -113% |
| Cc1nc2c(c(NC(C)C)n1)CCN(C(=O)c1ccno1)CC2 | 7.77% |
| COCCN1CC[C@H](OC)[C@@H]1Cc1ccccc1 | -0.675% |
| Cn1ccnc1CNc1c(F)cccc1-n1cccn1 | -5.2% |
| CN1CCN(S(=O)(=O)c2cccc(C#N)c2)c2ccc(F)cc21 | 2.98% |
| Cc1noc(C)c1CN1CC[C@H]2C[C@H](c3ccncn3)O[C@@H]2C1 | -69.5% |
| COc1ccc(F)cc1C(=O)C1CCCN(Cc2ccc(C)s2)C1 (stereo not given) | -1.84% |
| CC(C)c1ccc(-n2cc(O)c(C(=O)O)n2)cc1 | -42.4% |
| CCc1ccc(S(=O)(=O)Nc2ccc(F)cc2C(=O)O)s1 | 3.69% |
| CCn1nc(C)c2nc(C)nc(NCCCn3cccn3)c21 | 2.38% |
| COc1cc(CN2CCCC2)ccc1Oc1ccc2c(c1)CC(CN)O2 (stereo not given) | -7.79% |
| CC(C)NC(=O)N1CCCC(c2nnc(CN3CCOCC3)n2C)C1 (stereo not given) | -0.392% |
| COc1ccc(C2CC(=O)Nc3c2nc2n3CCCC2)cc1O (stereo not given) | -2.53% |
| COCCN(C)C[C@@H]1CN(C(=O)c2c(C)cccc2OC)C[C@@H]1CO | -4.26% |
| Cc1cnn(CC2CCCCN2CCS(C)(=O)=O)c1 (stereo not given) | -13.7% |
| CCC(c1ccncc1)N(C)S(C)(=O)=O (stereo not given) | -5.98% |
| Cc1cccc(CC(=O)N2CCCC(c3n[nH]c4nccnc34)C2)c1 (stereo not given) | -8.52% |
| Cc1ccc(Nc2nccc(C3CCN(C(=O)CN)C3)n2)nc1 (stereo not given) | -18.5% |
| Nc1cc(CCC2CN(Cc3ccc4cc[nH]c4c3)CCO2)ccn1 (stereo not given) | -10.6% |
| CCC(C(=O)NC1CCCCC1)n1cccc(OC)c1=O (stereo not given) | -2.23% |

| Structure (SMILES) | cytotoxicity at 10 µM |
| --- | --- |
| CCOc1ccc(NC(=O)N2CCC(n3cncn3)CC2)cc1Cl | -7.22% |
| O=C(c1coc(COc2cccc3cnccc23)n1)N1CCCCCC1 | -128% |
| CC(NC(=O)N(C)Cc1cccc(OC(F)F)c1)c1nncn1C (stereo not given) | -2.69% |
| Cc1cc(C)n(Cc2cc(C(=O)N[C@H]3CCCCNC3=O)n[nH]2)n1 | 5.97% |
| CC(C)c1nnc2n1CC(CNCc1ccncc1)CC2 (stereo not given) | -17.5% |
| O=C(c1ccc[nH]1)N1CC2(CCN(c3ncccn3)C2)C1 | 2.26% |
| COCc1noc(CCNC(=O)c2cc(C)c(C)[nH]c2=O)n1 | -4.71% |
| Cc1cc(N(C)C)nc(C2COCCN2Cc2nccn2C)n1 (stereo not given) | -3.43% |
| CC(C)CC(=O)N1CCc2ccc(S(=O)(=O)N3CCN(C)CC3)cc2C1 | -15.3% |
| CCc1ccc(CN2C[C@@H](c3nc(C)no3)C[C@H]3OCC[C@H]32)o1 | -75.8% |
| CCc1ccc(OCC(=O)N2CCN(CC)CC2)cc1 | 6.15% |
| Clc1cccc(-n2cnnn2)c1N1CCCC1 | 9.35% |
| CC(O)CN1CCC(CNCc2ccccc2C(F)(F)F)CC1 (stereo not given) | -9.27% |
| CCNC(=O)N1CCC(NC(=O)NCCCc2cccc(F)c2)C1 (stereo not given) | -47.5% |
| CN(C)CCN1CCN(Cc2nccs2)Cc2cccnc21 | -1.08% |
| COc1ccc(C2=CCN(C(=O)C3CCCN(C(C)=O)C3)CC2)cc1 (stereo not given) | -13.4% |
| O=C(CSC(F)(F)F)N1CCC2(CCCN(C3CCOCC3)C2=O)C1 (stereo not given) | -128% |
| CCn1nc(C)c(CNC(=O)c2cn(CCC3CCCCN3)nn2)c1C (stereo not given) | -1.96% |
| COc1ccsc1C(=O)NCCN1CCOCC1 | 6.57% |
| CCc1cnc(N2C[C@@H](NC(=O)c3cscn3)[C@H]3COC[C@H]32)nc1 | -127% |
| CN(C)S(=O)(=O)N1C[C@H]2CC[C@@H](C1)N(Cc1ccc3[nH]ccc3c1)C2 | 3.07% |
| COC(=O)Cn1cccc(S(=O)(=O)N2CCC(C)CC2)c1=O | -2.85% |

| Structure (SMILES) | cytotoxicity at 10 µM |
| --- | --- |
| Cc1cnn(CC2CCCCN2C(=O)c2cc(Cl)c[nH]2)c1 (stereo not given) | -5.4% |
| Cc1cc(CN(C)C2CCN(c3cccc(-c4cscn4)c3)CC2)on1 | -0.371% |
| O=C(NCCCN1CCCC1=O)c1nc(-c2ccc3cc[nH]c3c2)no1 | -7.99% |
| COCCCNC(=O)C1CCN(CC2(O)CCC(C)CC2)CC1 (stereo not given) | 21.6% |
| COc1ccnc(N2CCC(OCCN3CCCCC3)C2)n1 (stereo not given) | -44.9% |
| O=C(NCCNc1ncccn1)C1CC(=O)N(CC2CC2)C1 (stereo not given) | -14% |
| O=C(CCc1ccc2c(c1)OCO2)Nc1cccnc1-n1cncn1 | 4.98% |
| O=C(NCCc1ccn(-c2ccccc2)n1)N1CCC1 | -0.361% |
| Fc1cnc(N2CCOC3(CCN(Cc4ccsc4)CC3)C2)nc1 | 2.6% |
| CCCC(=O)N1CCCCC1C(=O)Nc1ccc(-c2nnc[nH]2)cc1 (stereo not given) | 7.65% |
| NC(=O)CC1CCCN(c2cncc(SCc3ccccc3)n2)C1 (stereo not given) | 11% |
| Cc1nc(Nc2cnccn2)cc(C2CCN(CCO)C2)n1 (stereo not given) | 0.636% |
| Clc1cccc(-c2noc(CCN3CCN(c4ccncc4)CC3)n2)c1 | 24% |
| Cc1cc2c(cc1Cl)C=CC1(CCN(CC(=O)NC3CCCC3)CC1)O2 | 17% |
| CC(C)(CNC(=O)c1ccc(Cl)o1)NC(=O)OC(C)(C)C | -2.25% |
| COc1ccccc1OC1CN(c2ccncc2)C1 | -2.76% |
| CN1CCN(Cc2ccccc2Oc2ccc(C(N)=O)cn2)CC1 | -23.6% |
| CCN(C(=O)CS(=O)(=O)Cc1cc(Cl)c2c(c1)OCCCO2)C1CC1 | 0.787% |
| N[C@H]1CN(C(=O)CCc2cc(Cl)no2)C[C@@H]1c1ccccc1 | -7.03% |
| CN1CCNCC(Cc2cnc3ccccc3c2)C1 (stereo not given) | -12.4% |
| Cc1cnn(CC2CN(CC(=O)Nc3nncs3)CCO2)c1 (stereo not given) | -10% |
| O=C(Nc1ccccc1)C1=NOC2(CCNCC2)C1 | 5.77% |

| Structure (SMILES) | cytotoxicity at 10 µM |
| --- | --- |
| CCN(CC)C(CNS(=O)(=O)c1ccc(C(C)=O)cc1)c1ccco1 (stereo not given) | -20.1% |
| COCc1ccccc1NC(=O)NC(C)c1ccc(C)o1 (stereo not given) | 0.205% |
| CCc1ccc(C(=O)N2CC[C@](C)(O)C(C)(C)C2)[nH]1 | 2.43% |
| COc1ccccc1CNC(=O)C[S+]([O-])Cc1cc(C)on1 (stereo not given) | -4.92% |
| CC(C)CNC(=O)[C@H]1CCS(=O)(=O)[C@@H]2CN(Cc3cccnc3)C[C@H]12 | -2.36% |
| N#Cc1ccc(N2CCCC3(CCN(c4cccnc4)CC3)C2)cc1 | 55.5% |
| COc1cc(CNCCc2cnn(C)c2)cc(OC)c1OC | -9.51% |
| CSCCN(C)Cc1ccc(F)cc1C#N | 4.81% |
| O=C(CCS(=O)(=O)C1CCCC1)NCCc1cccnc1 | 6.86% |
| Cc1ccc(NC(=O)N(C)C)c(C(=O)OCC(=O)NC(C)C(C)C)c1 (stereo not given) | -14.9% |
| CCOCC(=O)N1CCC(C(O)c2ccc(F)cc2)CC1 (stereo not given) | -3.83% |
| CC[C@H]1CN2CC[C@H]1C[C@@H]2CNCc1ccc(N(C)C)cc1 | -5.66% |
| c1cc(CN2CCOCC3(C2)CN(Cc2nccs2)CCO3)ccn1 (stereo not given) | 2.14% |
| O=C(NCc1cncc2c1CCN(C1CCOCC1)C2)c1ccno1 | -2.67% |
| CCCN1CCC(CNC(=O)C2(c3cccc(C)c3)CC2)C1 (stereo not given) | -13.4% |
| Cc1cc2ccccc2n1CC(=O)Nc1ccnn1CC1CCOC1 (stereo not given) | 7.77% |
| CC(C)(C)c1cc(C[C@H]2CNCC[C@H]2CC(=O)N2CCCCC2)no1 | -1.91% |
| O=C(NC1CC1)[C@H]1COC[C@H]2CN(c3ncc(F)cn3)C[C@H]21 | -0.664% |
| CC(C)c1nc(C(=O)N2CCc3ccccc3C2C(=O)O)cs1 (stereo not given) | 9.63% |
| CCOc1ccccc1N1CCN(c2nnc(C)o2)CC1 | -10.9% |
| CCC(CC)CN(C)Cc1nc(-c2ccccc2NS(C)(=O)=O)oc1C | -7.69% |
| CCOCC1CN(Cc2nccs2)Cc2nn(CC3CC3)cc21 (stereo not given) | -1.81% |

| Structure (SMILES) | cytotoxicity at 10 µM |
| --- | --- |
| CC(C)c1n[nH]c(C2CN(C(=O)c3cccc4cn[nH]c34)CCO2)n1 (stereo not given) | -5.31% |
| CCCN1CCC(Cc2noc(-c3[nH]cnc3C)n2)CC1 | 1.34% |
| COC[C@@H]1CC[C@H]2[C@H](CCN2S(=O)(=O)c2ccc(C)cc2)O1 | -1.05% |
| CC(C)Cn1ccnc1CNC(=O)NC(C)c1nccs1 (stereo not given) | -14.3% |
| O=C(NCC1CC1)c1cc(C2CC2)nc2onc(C3CCCNC3)c12 (stereo not given) | 4.98% |
| O=C(Nc1cccc(CN2CCOC2=O)c1)N1CCCCCC1 | 18.6% |
| CCOc1ccnc(N2CCN(C(=O)c3ccn(C)c(=O)c3)CC2)n1 | -14.8% |
| CC(C)(C)c1ncc(CNCC2CCCn3ccnc32)s1 (stereo not given) | -6.76% |
| CCN(Cc1nc2c(cnn2C)c(=O)[nH]1)c1cc(C)cc(C)c1 | -5.83% |
| Cc1cccc(C(=O)NCC(O)c2ccc(F)cc2F)c1 (stereo not given) | 6.27% |
| CC(c1nc(C2CC2)no1)N(C)Cc1ccc2c(c1)OCCO2 (stereo not given) | 0.611% |
| COCc1nc(CNC2CCN(C(C)C)CC2)no1 | 4.04% |
| COc1ccc(CCC(=O)N(C(C)C)C2CCOCC2)cc1 | -11.8% |
| CCCc1nnc(N2CCC3(CC2)CC(=O)NC(=O)C3)o1 | 3.06% |
| Cn1c(=O)c2cc(C(=O)NCCc3ccccc3)ccc2n(C)c1=O | -13.8% |
| Cc1cc(C)c2nc(CNC3CCCNC3=O)cc(O)c2c1 (stereo not given) | 5.84% |
| CC(C(=O)Nc1nccs1)N(C)Cc1cccc(C#N)c1 (stereo not given) | 1.88% |
| O=C(NC1CCOCC1)c1cccc(C2CCCNC2)c1 (stereo not given) | 2.58% |
| Cc1nc(C)n(CC2CCCN2c2ccnc(-c3ccccc3)n2)n1 (stereo not given) | 9.69% |
| CCOc1ccc(S(=O)(=O)NCc2cccnc2N(C)C)cc1 | 34.7% |
| O=C(N[C@H]1CN(Cc2cccs2)[C@@H]2CCCO[C@H]12)c1cccnc1 | -5.24% |
| Cc1cc(S(=O)(=O)Nc2onc(C)c2C)c(C)s1 | -4.96% |

Source: ChEMBL document CHEMBL4513216, “Probing the Open Global Health Chemical Diversity Library for Multistage-Active Starting Points for Next-Generation Antimalarials” (ACS Infect Dis, 2020)
